Assay results from ChEMBL document CHEMBL1649443, “Novel S-adenosylmethionine decarboxylase inhibitors for the treatment of human African trypanosomiasis” (Antimicrob Agents Chemother, 2009).
Activity calls are given as the source filed them.

What was measured:
[1] = test system: Trypanosoma brucei rhodesiense; test: Antiparasitic activity against Trypanosoma brucei rhodesiense STIB 900 clone after 72 hrs by Alamar blue assay; type: functional, organism-based; details: STIB 900, 72 h
[2] = Metabolic stability in rat liver microsomes assessed as intrinsic clearance up to 45 mins by LC/MS/MS analysis; type: ADME, Microsome
[3] = Metabolic stability in human liver microsomes assessed as intrinsic clearance up to 45 mins by LC/MS/MS analysis; type: ADME, Microsome
[4] = Metabolic stability in rat hepatocytes assessed as intrinsic clearance up to 45 mins by LC/MS/MS analysis; type: ADME, cell-based, Liver, Hepatocyte
[5] = Metabolic stability in human hepatocytes assessed as intrinsic clearance up to 45 mins by LC/MS/MS analysis; type: ADME, cell-based, Liver, Hepatocyte
Cytochrome P450 3A4 = Cytochrome P450 3A4 (Homo sapiens, UniProt P08684); test: (§1) Inhibition of human cytochrome P450 3A4
Sequence of Cytochrome P450 3A4 (P08684 whole entry): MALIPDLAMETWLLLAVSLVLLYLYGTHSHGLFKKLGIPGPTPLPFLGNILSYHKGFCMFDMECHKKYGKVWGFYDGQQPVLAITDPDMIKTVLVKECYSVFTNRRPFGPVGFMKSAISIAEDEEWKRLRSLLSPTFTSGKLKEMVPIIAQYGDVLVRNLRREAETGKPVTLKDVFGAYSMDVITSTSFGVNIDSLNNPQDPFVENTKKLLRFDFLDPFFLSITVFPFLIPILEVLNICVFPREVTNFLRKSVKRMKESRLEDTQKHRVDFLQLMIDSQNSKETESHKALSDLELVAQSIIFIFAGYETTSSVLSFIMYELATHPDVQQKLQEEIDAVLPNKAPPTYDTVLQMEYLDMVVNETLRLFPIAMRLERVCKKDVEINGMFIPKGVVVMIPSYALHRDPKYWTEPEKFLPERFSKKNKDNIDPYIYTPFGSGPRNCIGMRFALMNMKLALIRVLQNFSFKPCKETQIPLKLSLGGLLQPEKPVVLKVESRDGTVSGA

Cytochrome P450 2D6 = Cytochrome P450 2D6 (Homo sapiens, UniProt P10635); test: (§2) Inhibition of human cytochrome P450 2D6
Sequence of Cytochrome P450 2D6 (P10635 whole entry): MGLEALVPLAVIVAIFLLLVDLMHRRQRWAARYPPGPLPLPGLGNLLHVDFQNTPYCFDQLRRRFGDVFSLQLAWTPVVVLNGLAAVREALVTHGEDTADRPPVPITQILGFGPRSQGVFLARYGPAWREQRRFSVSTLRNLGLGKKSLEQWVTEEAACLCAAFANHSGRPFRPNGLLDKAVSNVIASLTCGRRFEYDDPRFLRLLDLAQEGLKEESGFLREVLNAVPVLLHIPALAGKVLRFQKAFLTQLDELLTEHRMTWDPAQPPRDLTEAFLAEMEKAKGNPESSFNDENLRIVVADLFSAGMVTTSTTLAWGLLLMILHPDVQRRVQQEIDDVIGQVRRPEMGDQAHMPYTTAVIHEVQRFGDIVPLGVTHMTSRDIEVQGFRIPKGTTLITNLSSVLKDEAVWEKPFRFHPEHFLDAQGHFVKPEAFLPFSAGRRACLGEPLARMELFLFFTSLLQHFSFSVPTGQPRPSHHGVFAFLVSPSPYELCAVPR

Cytochrome P450 2C9 = Cytochrome P450 2C9 (Homo sapiens, UniProt P11712); test: (§3) Inhibition of human cytochrome P450 2C9
Sequence of Cytochrome P450 2C9 (P11712 whole entry): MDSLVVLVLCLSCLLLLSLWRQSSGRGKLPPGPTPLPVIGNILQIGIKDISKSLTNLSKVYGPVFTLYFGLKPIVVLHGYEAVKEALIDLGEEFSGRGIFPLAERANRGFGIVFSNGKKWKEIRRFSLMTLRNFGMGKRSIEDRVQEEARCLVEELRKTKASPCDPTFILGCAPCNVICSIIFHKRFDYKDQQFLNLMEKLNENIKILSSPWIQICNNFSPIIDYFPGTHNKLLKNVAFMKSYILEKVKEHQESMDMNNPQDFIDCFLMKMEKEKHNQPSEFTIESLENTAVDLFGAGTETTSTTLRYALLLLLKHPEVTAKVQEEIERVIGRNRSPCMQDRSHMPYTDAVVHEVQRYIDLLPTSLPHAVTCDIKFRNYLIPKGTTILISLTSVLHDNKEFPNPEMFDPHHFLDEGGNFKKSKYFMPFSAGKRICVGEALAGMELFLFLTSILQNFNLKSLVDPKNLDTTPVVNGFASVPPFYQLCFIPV

Cytochrome P450 2C19 = Cytochrome P450 2C19 (Homo sapiens, UniProt P33261); test: (§4) Inhibition of human cytochrome P450 2C19
Sequence of Cytochrome P450 2C19 (P33261 whole entry): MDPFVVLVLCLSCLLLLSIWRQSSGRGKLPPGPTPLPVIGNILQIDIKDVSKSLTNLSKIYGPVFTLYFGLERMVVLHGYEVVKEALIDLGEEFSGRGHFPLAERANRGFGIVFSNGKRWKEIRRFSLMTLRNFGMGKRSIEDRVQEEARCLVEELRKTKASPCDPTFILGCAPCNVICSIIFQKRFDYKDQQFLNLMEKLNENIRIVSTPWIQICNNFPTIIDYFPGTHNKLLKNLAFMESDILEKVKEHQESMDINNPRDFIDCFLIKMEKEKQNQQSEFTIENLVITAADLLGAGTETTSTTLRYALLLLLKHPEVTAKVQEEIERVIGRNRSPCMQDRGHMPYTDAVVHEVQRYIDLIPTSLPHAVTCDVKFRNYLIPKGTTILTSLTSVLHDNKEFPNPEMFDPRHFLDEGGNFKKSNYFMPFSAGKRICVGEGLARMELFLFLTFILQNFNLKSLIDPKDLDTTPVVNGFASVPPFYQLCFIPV

Cytochrome P450 1A2 = target: T1, Cytochrome P450 1A2 (Homo sapiens, UniProt P05177); test: (§5) Inhibition of human cytochrome P450 1A2
T1 sequence (P05177 whole entry): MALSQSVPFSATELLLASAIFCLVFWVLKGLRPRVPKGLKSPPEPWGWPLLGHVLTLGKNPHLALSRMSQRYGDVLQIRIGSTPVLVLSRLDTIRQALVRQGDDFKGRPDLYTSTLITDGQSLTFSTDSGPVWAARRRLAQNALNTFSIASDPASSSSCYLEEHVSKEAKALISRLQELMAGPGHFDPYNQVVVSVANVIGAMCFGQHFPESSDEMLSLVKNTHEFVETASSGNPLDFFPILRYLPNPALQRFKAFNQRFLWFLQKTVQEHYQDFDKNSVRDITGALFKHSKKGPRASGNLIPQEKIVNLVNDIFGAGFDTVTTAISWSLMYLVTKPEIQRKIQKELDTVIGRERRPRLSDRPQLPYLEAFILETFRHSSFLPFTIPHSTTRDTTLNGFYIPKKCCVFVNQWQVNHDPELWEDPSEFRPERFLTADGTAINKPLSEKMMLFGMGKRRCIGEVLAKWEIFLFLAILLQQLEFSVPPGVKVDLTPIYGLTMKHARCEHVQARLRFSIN

[6] = Protein binding in human plasma at pH 7.4 after 4 hrs; type: ADME, cell-free; details: read-out: PPB (converted)
[7] = Protein binding in mouse plasma at pH 7.4 after 4 hrs; type: ADME, cell-free; details: read-out: PPB (converted)
[8] = AUC in mouse blood at 50 mg/kg, ip administered as single dose; type: ADME, organism-based; set-up: dose 50 mg/kg, route intraperitoneal
[9] = AUC in mouse brain at 50 mg/kg, ip administered as single dose; type: ADME, organism-based; set-up: dose 50 mg/kg, route intraperitoneal
[10] = Half life in mouse at 50 mg/kg, ip administered as single dose; type: ADME, organism-based; set-up: dose 50 mg/kg, route intraperitoneal; details: in vivo
[11] = Cmax in mouse blood at 50 mg/kg, ip administered as single dose; type: ADME, organism-based; set-up: dose 50 mg/kg, route intraperitoneal
[12] = Cmax in mouse brain at 50 mg/kg, ip administered as single dose; type: ADME, organism-based; set-up: dose 50 mg/kg, route intraperitoneal
in vivo = details: mouse, brain, ip, 50 mg/kg
[13] = Kinetic solubility in phosphate-buffered saline at pH 7.4 after 16 to 24 hrs by UV spectrophotometry
[14] = Permeability of the compound after 4 hrs by PAMPA assay; type: ADME; details: read-out: permeability
[15] = Metabolic stability in rat plasma assessed as compound remaining after 4 hrs; type: ADME, cell-free; details: read-out: Stability
[16] = Metabolic stability in human assessed as compound remaining plasma after 4 hrs; type: ADME, cell-free; details: read-out: Stability
[17] = Permeability across apical to basolateral side of human Caco2 cells; type: ADME, cell-based; details: Caco-2, read-out: permeability
[18] = Permeability across basolateral to apical side of human Caco2 cells; type: ADME, cell-based; details: Caco-2, read-out: permeability
[19] = test system: Trypanosoma brucei brucei; test: Antiparasitic activity against Trypanosoma brucei brucei STIB 795 infected in mouse assessed as mean survival days at 50 mg/kg, ip qd for 4 days administered on 3rd day of infection (reference value: 6.75 days); type: functional; details: route intraperitoneal
[20] = test system: Trypanosoma brucei brucei; test: Antiparasitic activity against Trypanosoma brucei brucei LAB 110 EATRO infected in mouse assessed as mean survival days at 50 mg/kg/day, ip bid for 4 days administered on 1st day of infection and measured through day 40 post infection; type: functional; details: route intraperitoneal
[21] = Metabolic stability in rat whole blood assessed as compound remaining; type: ADME, tissue-based
[22] = Partition coefficient in RBCs; type: ADME, cell-based; details: erythrocyte
[23] = test system: Trypanosoma brucei brucei; test: Antiparasitic activity against Trypanosoma brucei brucei LAB 110 EATRO infected in mouse assessed as parasitemia cure incidence at 50 mg/kg/day, ip bid for 4 days administered on 1st day of infection and measured through day 40 post infection; type: functional, organism-based
Summary of the method: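 Mice, groups of five, infected i.p. on day 0 with 2.5 × 10^5 parasites; dosing from day 1 at 50 mg/kg/day i.p., given either once daily for 7 days or split twice daily for 4 days. Treatment controls got pentamidine 2 mg/kg QD i.p. for 4 days. Read-out was microscopy of ≥20 fields of wet blood smears twice weekly to day 40; cure means no parasites.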

[24] = test system: Trypanosoma brucei brucei; test: Antiparasitic activity against Trypanosoma brucei brucei LAB 110 EATRO infected in mouse assessed as mean survival days at 50 mg/kg/day, ip administered on 1st day of infection and measured through day 40 post infection; details: route intraperitoneal
CYP3A4 = CYP3A4 (Homo sapiens, UniProt P08684); test: as §1; details: human
Sequence of CYP3A4 (P08684 whole entry): as the sequence (P08684 whole entry) above

CYP2D6 = CYP2D6 (Homo sapiens, UniProt P10635); test: as §2; details: human
Sequence of CYP2D6 (P10635 whole entry): as the sequence (P10635 whole entry) above

CYP2C9 = CYP2C9 (Homo sapiens, UniProt P11712); test: as §3; details: human
Sequence of CYP2C9 (P11712 whole entry): as the sequence (P11712 whole entry) above

CYP2C19 = CYP2C19 (Homo sapiens, UniProt P33261); test: as §4; details: human
Sequence of CYP2C19 (P33261 whole entry): as the sequence (P33261 whole entry) above

CYP1A2 = target: T2, CYP1A2 (Homo sapiens, UniProt P05177); test: as §5; details: human
T2 sequence (P05177 whole entry): T1 sequence (P05177 whole entry)

[25] = Tmax in rat at 10 mg/kg, po; type: ADME, organism-based; set-up: dose 10 mg/kg, route oral; details: in vivo
Summary of the method: (§6)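 Rat groups of six, split into two subgroups to limit blood collections, dosed i.v. or p.o. Blood sampled at 15 min, 30 min, 2 h, 4 h, 8 h and 24 h. Drug levels measured by LC-MS-MS. Two separate rat studies were run.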

[26] = Cmax in rat at 10 mg/kg, po; type: ADME, organism-based; set-up: dose 10 mg/kg, route oral; details: in vivo; summary of the method: as §6
[27] = AUC in rat at 3 mg/kg, iv; type: ADME, organism-based; set-up: dose 3 mg/kg, route intravenous; details: plasma
[28] = AUC in rat at 10 mg/kg, po; type: ADME, organism-based; set-up: dose 10 mg/kg, route oral; details: plasma; summary of the method: as §6
Rattus norvegicus [29] = test: Half life in rat at 3 mg/kg, iv; type: ADME, organism-based; set-up: dose 3 mg/kg, route intravenous; details: in vivo
[30] = Half life in rat at 10 mg/kg, po; type: ADME, organism-based; set-up: dose 10 mg/kg, route oral; details: in vivo; summary of the method: as §6
Rattus norvegicus [31] = test: Volume of distribution at steady state in rat at 3 mg/kg, iv; type: ADME, organism-based; set-up: dose 3 mg/kg, route intravenous; details: in vivo
[32] = Oral bioavailability in rat at 10 mg/kg, po; type: ADME, organism-based; details: in vivo; summary of the method: as §6
[33] = test system: Trypanosoma brucei brucei; test: Antiparasitic activity against Trypanosoma brucei brucei LAB 110 EATRO infected in mouse assessed as mean survival days at 50 mg/kg/day, ip qd for 7 days administered on 1st day of infection and measured through day 40 post infection; type: functional; details: route intraperitoneal
Summary of the method: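 Mice in groups of five, infected i.p. on day 0 with 2.5 × 10^5 T. b. brucei LAB 110 EATRO parasites; i.p. dosing began day 1. Parasitemia checked twice weekly by microscopy of at least 20 fields of wet blood smears through day 40, with animals considered cured only when clear through day 40.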

[34] = test system: Trypanosoma brucei brucei; test: Antiparasitic activity against Trypanosoma brucei brucei STIB 795 infected in mouse assessed as parasitemia cure incidence at 50 mg/kg, ip qd for 4 days administered on 3rd day of infection; type: functional, organism-based; set-up: dose 50 mg/kg
[35] = test system: Trypanosoma brucei brucei; test: Antiparasitic activity against Trypanosoma brucei brucei LAB 110 EATRO infected in mouse assessed as parasitemia cure incidence at 50 mg/kg/day, ip qd for 7 days administered on 1st day of infection and measured through day 40 post infection; type: functional, organism-based
[36] = test system: Trypanosoma brucei brucei; test: Antiparasitic activity against Trypanosoma brucei brucei LAB 110 EATRO infected in mouse assessed as parasitemia cure incidence at 50 mg/kg/day, ip administered on 1st day of infection and measured through day 40 post infection

Row | Structure (SMILES) | IC50 [1] | CLint scaled [2] | CLint scaled [3] | CLint scaled [4] | CLint scaled [5] | IC50 (Cytochrome P450 3A4) | IC50 (Cytochrome P450 2D6) | IC50 (Cytochrome P450 2C9) | IC50 (Cytochrome P450 2C19) | IC50 (Cytochrome P450 1A2) | fraction unbound at 4 h [6] | fraction unbound at 4 h [7] | AUC [8] | AUC [9] | half-life [10] | Cmax [11] | Cmax [12] | Kp (in vivo) | solubility kinetic [13] | Papp at 4 h [14] | other results
1 | CN(C/C=C\CN)C[C@H]1O[C@@H](n2cnc3c(N)ncnc32)[C@H](F)[C@@H]1O | 0.172 µM | < 11 mL/min/kg | < 4.2 mL/min/kg | < 11 mL/min/kg | < 4.2 mL/min/kg | > 5 µM | > 5 µM | > 5 µM | > 5 µM | > 5 µM | 0.767 | 0.523 | 16300 ng·h/mL | 140 ng·h/mL | 1.93 h | 33000 ng/mL | 30 ng/mL | 0.86 | > 47 µg/mL | – | –
2 | CN(C/C=C\CN)C[C@H]1O[C@@H](n2cnc3c(N)ncnc32)[C@H](O)[C@@H]1O | 0.0014 µM | < 11 mL/min/kg | < 4.2 mL/min/kg | < 11 mL/min/kg | < 4.2 mL/min/kg | > 5 µM | > 5 µM | > 5 µM | > 5 µM | > 5 µM | 0.271 | 0.302 | 20700 ng·h/mL | 360 ng·h/mL | 2.48 h | 44800 ng/mL | 80 ng/mL | 1.7 | > 47 µg/mL | 0.13 ×10⁻⁶ cm/s | remaining at 4 h [15]: 100%; remaining at 4 h [16]: 100%; Papp A→B [17]: 3.25 ×10⁻⁶ cm/s; Papp B→A [18]: 2.7 ×10⁻⁶ cm/s; Survival [19]: >30 days; Survival [20]: >40 days; Stability [21]: 100%; Partition coefficient [22]: 0.28; Activity [23]: Active; Survival [24]: >40 days
3 | Cc1nc(N)c2ncn([C@@H]3O[C@H](CN(C)C/C=C\CN)[C@@H](O)[C@H]3O)c2n1 | 0.0001 µM | < 11 mL/min/kg | < 4.2 mL/min/kg | < 11 mL/min/kg | < 4.2 mL/min/kg | – | – | – | – | – | 0.588 | 0.643 | 17900 ng·h/mL | 1300 ng·h/mL | 7.43 h | 36900 ng/mL | 660 ng/mL | 7.28 | > 49 µg/mL | 0.22 ×10⁻⁶ cm/s | IC50 (CYP3A4): > 5 µM; IC50 (CYP2D6): > 5 µM; IC50 (CYP2C9): > 5 µM; IC50 (CYP2C19): > 5 µM; IC50 (CYP1A2): > 5 µM; Tmax [25]: 0.25 h; Cmax [26]: 39 ng/mL; AUC [27]: 681 ng·h/mL; AUC [28]: 49 ng·h/mL; t1/2 (Rattus norvegicus [29]): 3.17 h; half-life [30]: 1.53 h; Vdss (Rattus norvegicus [31]): 853 L/kg; bioavailability [32]: 2.1%; Survival [19]: >30 days; Survival [33]: >40 days; Activity [34]: Active; Activity [35]: Active; Survival [24]: >40 days; Activity [36]: Active
